This is a sample that favours compounds with a hit; in the whole collection about 1.9% have one here.
TbMetRS inhib = T. brucei MetRS inhibitors, primary screen, biochemical, luminescence | hit rate 0.4% among 360,000 | inhibition, % at 11.9 µM | methionyl-tRNA synthetase (Trypanosoma brucei brucei) | purified T. brucei MetRS, ATP depletion, Kinase-Glo luminescence | AID 624268, 2012;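 active means inhibition above a per-plate cutoff of the control wells' mean inhibition plus 3 SD, cut at about 5.5% in these data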
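Test system – parasite MetRS enzyme · Reagent – substrates ATP, L-methionine and bulk Escherichia coli tRNA · Doses – 11.9 µM compound single dose, 0.9% DMSO · Times – 15 min enzyme-compound preincubation, 2 h reaction, 10 min detection, 25 °C · Signal – Kinase-Glo luminescence, ATP depletion format · Controls – DMSO-only wells as low control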
core dimer inh = inhibitors of HCV core protein dimerization, primary screen, biochemical, TR-FRET, high-throughput. hit rate 0.33% among 300,000. TR-FRET GST/Flag-core106 dimerization, 1536-well. inhibition, % at 5 µM. AID 1899, 2009;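 active means inhibition above the mean of all tested compounds plus 3 SD, set per screening campaign, cut at about 45% in these data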
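System – GST-tagged and Flag-tagged HCV core protein residues 1-106 · Repeats – one well for each compound · Technique – TR-FRET 671 and 617 nm emission · Doses – one concentration, 5 µM, in 0.5% DMSO · Times – 4 h, 22.5 °C incubation · Also added – Eu donor and XL665 acceptor anti-tag antibodies · Measure – percent inhibition of core106 dimerization signal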
DSG3 Ab inh = inhibitors of pemphigus antibody binding to DSG3, primary screen, biochemical, bead-based, flow cytometry, scFv-GFP; DSG3-coupled beads, scFv-anti-DSG3-GFP binding; stronger effect = lower value; binding (percent of control), % at 10 µM; hit rate 0.48% among 310,000;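 active means binding more than 3 SD below its plate's average and above zero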
NadD inh = inhibitors of S. aureus NadD, primary screen, biochemical, colorimetric, uHTS | purified NadD enzyme, colorimetric absorbance read-out | Nicotinate-nucleotide adenylyltransferase NadD (Staphylococcus aureus N315) | hit rate 0.78% among 360,000 | AID 602399, 2012 | inhibition, % at 20 µM; in the data active means inhibition above about 26%
Rce1 inh = yeast Rce1p protease inhibitors, primary screen, biochemical, fluorescence, cell-free homogeneous; yeast membranes, quenched prenylated peptide cleavage fluorescence; calls only; hit rate 0.27% among 290,000; AID 2563, 2010;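 active means fall in fluorescence gain of 50% or more versus controls, with final raw signal at or below 3038400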
Target sequence (Q03530 whole entry, looked up): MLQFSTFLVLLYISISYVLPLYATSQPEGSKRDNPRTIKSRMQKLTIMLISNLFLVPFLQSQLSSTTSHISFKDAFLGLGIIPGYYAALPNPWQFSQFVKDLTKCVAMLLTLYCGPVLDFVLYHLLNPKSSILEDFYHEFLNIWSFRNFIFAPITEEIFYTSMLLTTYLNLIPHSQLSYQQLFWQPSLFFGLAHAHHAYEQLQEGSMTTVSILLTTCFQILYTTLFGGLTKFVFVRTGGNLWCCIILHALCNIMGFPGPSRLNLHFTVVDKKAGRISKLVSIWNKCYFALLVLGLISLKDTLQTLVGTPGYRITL
Large screens that a line does not name were inactive; ! = repeats disagree.

O=C(c1ccccc1)c1ccc(N=Nc2c(O)[nH]c(=O)[nH]c2=O)cc1	DSG3 Ab inh 69.5 (no result: Rce1 inh)
COC(=O)C1=C(c2cccc(OCc3ccccc3)c2)C[C@@H]2CC[C@H]1N2C(=O)NCc1ccccc1C(F)(F)F	none (no result: core dimer inh, Rce1 inh)
CN1C(=O)/C(=C/c2cccn2-c2ccc3ccccc3c2)C(=O)NC1=S	core dimer inh 64.6, NadD inh 44.1
COc1ccc(CN2C(=O)NC(=O)/C(=C/c3ccc([N+](=O)[O-])s3)C2=O)cc1	NadD inh 45.0
C=CCn1c(O)c(C(CC)=Nc2ccc(N(CC)CC)cc2)c(=O)[nH]c1=O	Rce1 inh active
CC(C)OCCCNC(=O)c1c(N)n(CC2CCCO2)c2nc3ccccc3nc12 (stereo not given)	Rce1 inh active
CCOC(=O)c1c(-n2c(C)cc(C=C3C(=O)NC(=S)NC3=O)c2C)sc2c1CCCC2	NadD inh 45.7
CCOc1ccc(C2C(C#N)=C(N)Oc3c2c(=O)oc2ccccc32)cc1 (stereo not given)	Rce1 inh active
COc1ccc(Cc2c(O)[nH]c(=O)[nH]c2=O)c(OC)c1	none
C=CCOc1ccc(CC2C(=O)N(C)C(=O)N(C)C2=O)cc1	core dimer inh 84.6 (no result: Rce1 inh)
Cc1ccccc1N1C(=O)NC(=O)/C(=C\c2ccc3c(c2)CCCN3Cc2ccccc2)C1=O	NadD inh 39.5
C[C@@H]1C(=O)O[C@H]2[C@H](O)[C@]34[C@@H]5OC(=O)[C@]3(OC3OC(=O)[C@H](O)C34[C@H](C(C)(C)C)[C@@H]5O)[C@@]12O (stereo not given in full)	none (no result: core dimer inh, Rce1 inh)
Cc1ccc(N2C(=O)NC(=O)/C(=C\c3cc(C)n(-c4sc5c(c4C#N)CCCC5)c3C)C2=O)cc1	NadD inh 34.1
COc1ccc(/C=C2/C(=O)N(Cc3ccco3)C(=O)N(C(C)C)C2=O)cc1	NadD inh 33.5
O=C1NC(=O)N(Cc2ccc(F)cc2)C(=O)/C1=C\c1ccc([N+](=O)[O-])s1	NadD inh 36.6
Cc1ccc(/C=C2\C(=O)NC(=S)N(c3ccccc3F)C2=O)s1	none (no result: Rce1 inh)
C[n+]1ccc(-c2ccccc2)c2ccccc21	Rce1 inh active
CCn1c(O)c(N=Nc2cccc(S(=O)(=O)N3CCOCC3)c2)c(=O)n(CC)c1=S	none
CC1CN(CC(=O)c2ccccc2Cl)CC(C)O1 (stereo not given)	none
CCN1C[C@@]2(COC)C3[C@@H](OC)[C@H]4[C@@H]1[C@@]3(C1C[C@H]3[C@H](OC(C)=O)C1[C@]4(OC(C)=O)C[C@H]3OC)[C@@H](OC)C[C@H]2OC(C)=O (stereo not given in full)	none (no result: DSG3 Ab inh)
C=CCN1C(=O)NC(=O)/C(=C\c2ccc(-c3ccccc3[N+](=O)[O-])o2)C1=O	none
Cc1cc(C)cc(N2C(=O)NC(=O)/C(=C\c3cccn3-c3ccc(Cl)cc3)C2=O)c1	none
Cc1ccc(/C=C2\C(=O)NC(=S)N(c3ccc(F)cc3)C2=O)s1	NadD inh 32.0
COc1c(C)cc(C(=O)C2CCCN(C3CCOCC3)C2)cc1C (stereo not given)	none (no result: DSG3 Ab inh)
O=C1NC(=O)[C@]2(Cc3ccccc3N3CCN(c4ccccc4)CC32)C(=O)N1Cc1ccccc1 (stereo not given in full)	NadD inh 47.8 (no result: DSG3 Ab inh)
Clc1ccc(C[n+]2c(-c3ccccc3)cc(-c3ccccc3)cc2-c2ccccc2)cc1	Rce1 inh active
FC(F)(F)c1ccc(CNCCc2ccc3c(c2)OCO3)cc1	DSG3 Ab inh 82.6
CN(C)[C@@H]1C(=O)C(C(N)=O)=C(O)[C@@]2(O)C(=O)C3=C(O)c4c(O)cccc4[C@@](C)(O)[C@H]3[C@H](O)[C@@H]12	DSG3 Ab inh 44.9!, NadD inh 38.5!
COc1ccc(CN2C(=O)NC(=O)/C(=C\c3ccco3)C2=O)cc1	DSG3 Ab inh 67.2
CC(C)N1C(=O)/C(=C/C=C/c2ccco2)C(=O)N(Cc2ccco2)C1=O	core dimer inh 62.8
CCOc1cccc(N2C(=O)/C(=C/c3ccco3)C(=O)NC2=S)c1	core dimer inh 60.6
CN(C)CCNC(=O)c1cccn(Cc2cc(C(F)(F)F)cc(C(F)(F)F)c2)c1=O	Rce1 inh active
C=CCn1c(O)c(C(C)=Nc2ccc(N(CC)CC)cc2)c(=O)[nH]c1=O	none (no result: DSG3 Ab inh)
COc1ccc(N2C(=O)NC(=O)/C(=C\c3ccc([N+](=O)[O-])s3)C2=O)cc1	none
NCCc1cc(O)c(O)cc1O	NadD inh 65.4 (no result: core dimer inh, Rce1 inh)
CCOC(=O)c1c(-n2c(C)cc(/C=C3/C(=O)NC(=O)N(CC)C3=O)c2C)sc2c1CCCC2	none
CN(C)c1ccc(/C=C2/C(=O)NC(=O)N(Cc3ccco3)C2=O)cc1	none
CCN1C[C@]2(CO)CC[C@H](OC)[C@@]34C5C[C@H]6[C@H](OC)C5[C@](O)(C[C@H]6OC)[C@@H](C(OC)C23)[C@@H]14 (stereo not given in full)	none
CCOC(=O)c1sc(/N=C/c2c(O)n(-c3ccccc3)c(=O)[nH]c2=O)c(C#N)c1C	none (no result: DSG3 Ab inh)
CCN1C(=O)NC(=O)/C(=C/c2cc(C)n(-c3sc(C)c(C)c3C#N)c2C)C1=O	none
Fc1ccc2c(c1)nnn2C1CCN(Cc2c(Cl)cccc2Cl)CC1	none (no result: DSG3 Ab inh)
O=C(O)c1cccc2c1NC(C(=O)O)C1CC(Sc3ccccc3[N+](=O)[O-])C(Cl)C21 (stereo not given)	DSG3 Ab inh 73.2 (no result: Rce1 inh)
N#Cc1ccc(CN2Cc3ccccc3-n3nncc3C2)cc1	none (no result: core dimer inh, DSG3 Ab inh, Rce1 inh)
O=C1NC(=S)NC(=O)C1=Cc1cccn1-c1ccc(O)cc1	DSG3 Ab inh 66.4 (no result: core dimer inh)
O=C1NC(=O)N(CCc2ccc(F)cc2)C(=O)/C1=C/c1ccco1	NadD inh 33.6 (no result: DSG3 Ab inh)
CCN(CC)c1ccc(CC2C(=O)N(C)C(=O)N(C)C2=O)cc1	none
O=C1NC(=O)N(Cc2ccco2)C(=O)/C1=C/c1ccc(-c2cccc([N+](=O)[O-])c2)o1	NadD inh 66.9
COc1ccc(CCNCc2cccn2C)cc1	none
O=C1NC(=O)N(Cc2ccc(F)cc2)C(=O)/C1=C\c1ccc(N2CCCC2)cc1	NadD inh 33.5
CC(=O)c1ccc2c(c1)C1C(Cl)C(Sc3ccccc3[N+](=O)[O-])CC1C(C(=O)O)N2 (stereo not given)	none (no result: Rce1 inh)
Cc1ccc(/C=C2/C(=O)NC(=O)N(CCc3ccc(F)cc3)C2=O)o1	none
COc1ccc(CN2C(=O)NC(=O)/C(=C\c3cc(OC)c(OC)c(OC)c3)C2=O)cc1	none
Cc1c(C(=O)N2CCC3(CC2)OCCO3)oc2ccc(S(=O)(=O)N3CCOCC3)cc12	none
CCn1nc(-c2cccs2)nc2c(=O)n(C)c(=O)nc1-2	TbMetRS inhib 21.7 (no result: core dimer inh, Rce1 inh)

Bioassay records from PubChem BioAssay.
